Measured values gathered from unrelated publications.
Compare with care: the assays were run in different laboratories.
KCNA1: Potassium voltage-gated channel subfamily A member 1 (KCNA1, Homo sapiens, UniProt Q09470)

| Structure (SMILES) | target | assay | system | conditions | measurement | result |
| --- | --- | --- | --- | --- | --- | --- |
| CNCCCC12CCC(c3ccccc31)c1ccccc12 | KCNA1 | ion current, inhibitor, patch clamp |  | 3 µM | inhibition | 2.68% |
| CNc1ncc2c(/C=C/C(=O)N3CCC(OC)CC3)nn(Cc3cccc(C(F)(F)F)c3)c2n1 | Cyclin-dependent kinase 3, with cyclin E1 (CDK3, Homo sapiens, UniProt Q00526) | enzyme activity, inhibitor, radiometric |  | 1 µM | remaining activity | 93% |
| O=C1NC(=O)C(c2ccccc2)(c2ccccc2)N1 | KCNA1 | ion current, inhibitor, patch clamp |  | 30 µM | inhibition | 20.6% |
| CC[C@H](C)[C@H](NC(=O)[C@H](CCC(N)=O)NC(=O)[C@H](CCCNC(=N)N)NC(=O)[C@H](CO)NC(=O)[C@H](Cc1c[nH]cn1)NC(=O)[C@@H]1CCCN1C(=O)[C@H](C)NC(=O)[C@H](CO)NC(=O)[C@H](CC(C)C)NC(=O)CNC(=O)[C@@H]1CCCN1C(=O)[C@H](CCC(N)=O)NC(=O)[C@H](CCC(N)=O)NC(=O)[C@H](CCCNC(=N)N)NC(=O)[C@H](CO)NC(=O)CNC(=O)[C@H](CO)NC(=O)[C@H](CO)NC(=O)[C@H](CCC(=O)O)NC(=O)[C@@H]1CCCN1C(=O)[C@@H]1CCCN1C(=O)[C@@H]1CCCN1C(=O)[C@H](CO)NC(=O)[C@H](CC(C)C)NC(=O)[C@H](CO)NC(=O)[C@@H](NC(=O)CN)[C@@H](C)O)C(=O)N1CCC[C@H]1C(=O)N[C@@H](C)C(=O)N1CCC[C@H]1C(=O)N[C@@H](CCC(N)=O)C(=O)NCC(=O)N[C@@H](C)C(=O)N[C@H](C(=O)N[C@@H](CC(C)C)C(=O)N[C@H](C(=O)N[C@@H](CCC(N)=O)C(=O)N[C@@H](CCCNC(=N)N)C(=O)N[C@@H](CCC(=O)O)C(=O)N[C@@H](CCCCN)C(=O)N[C@@H](CC(=O)O)C(=O)N[C@@H](CC(C)C)C(=O)N1CCC[C@H]1C(=O)N[C@@H](CC(N)=O)C(=O)N[C@@H](Cc1ccc(O)cc1)C(=O)N[C@@H](CC(N)=O)C(=O)N[C@@H](Cc1c[nH]c2ccccc12)C(=O)N[C@@H](CC(N)=O)C(=O)N[C@@H](CO)C(=O)N[C@@H](Cc1ccccc1)C(=O)NCC(=O)N[C@@H](CC(C)C)C(=O)N[C@@H](CCCNC(=N)N)C(=O)N[C@@H](Cc1ccccc1)C(N)=O)C(C)C)C(C)C | KiSS-1 receptor (KISS1R, Homo sapiens, UniProt Q969F8, N119A) | inositol phosphate, agonist | HEK293 |  | Emax | 93.6% |
| CC12CC3CC(C)(C1)CC(N)(C3)C2 | KCNA1 | ion current, inhibitor, patch clamp |  | 30 µM | inhibition | 45.8% |
| Cc1cc([C@@H](C)Nc2ccccc2C(=O)O)c2nc(N3CCC(F)(F)CC3)c(C#N)c(=O)n2c1 | RAF proto-oncogene serine/threonine-protein kinase (RAF1, Homo sapiens, UniProt P04049) | binding, competition with immobilised ligand |  | 10 µM | remaining binding | 90% |
| COc1cc(-c2cncc3c2CN(C)Cc2cc(N4CCNCC4)ccc2-3)cc(OC)c1OC | Serine/threonine-protein kinase N2 (PKN2, Homo sapiens, UniProt Q16513) | enzyme activity, inhibitor |  | 1 µM | remaining activity | 112% |
| C=CC(=O)N1CCC(COCC(=O)N2CCN(c3nc(-c4cnc(N)nc4C(F)F)nc(N4CCOC[C@@H]4C)n3)CC2)CC1 | Dual specificity protein kinase CLK2 (CLK2, Homo sapiens, UniProt P49760) | binding, competition with immobilised ligand |  | 1 µM | remaining binding | 79% |
| O=C(Cn1cc(C=CC(=O)c2ccc(F)cc2)nn1)Nc1nc(-c2ccccc2)cs1 | Collagenase 3 (MMP13, Homo sapiens, UniProt P45452) | enzyme activity, inhibitor |  | 0.5 µM | inhibition | 35.8% |
